Most compounds without a hit are left out; they make up all but 1.6% or so of the library.
TLR4-MyD88 BLA = inhibitors of human TLR4-MyD88 binding. HeLa CL3-4 TLR4/MyD88 BLA complementation, FRET ratio. inhibition, % at 8.4 µM. 200,000 tested, 0.18% active. AID 861; in the data active means inhibition above about 25%;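 further: 0% = vehicle and 100% = reference inhibitor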
Hep lipid drop = modulators of hepatic lipid droplet formation; AML12 mouse hepatocytes, oleate lipid droplets, BODIPY imaging; inhibition, % at 6.5 µM; 240,000 tested, 0.4% active; AID 1656;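 active means lipid droplet intensity inhibited by at least 50%, with more than 500 cells counted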
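Material – AML12 mouse liver cells · Also added – oleate loading, 100 µM · Compound dosing – 6.5 µM single-point dosing · Times – overnight treatment with compound plus oleate · Measured by – fluorescence imaging, 20x objective, two fields per well · Read-out – percent inhibition of filter-corrected integrated lipid droplet intensity per well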
SR-BI DiI-HDL act = activators of SR-BI mediated HDL lipid uptake | 320,000 tested, 0.096% active | CHO ldlA[mSR-BI] cells, DiI-HDL uptake fluorescence, 3 h; 100 = double the neutral-control signal | activation, % at 12.5 µM;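 active means mean replicate activation of at least 60% and every replicate at or above 60%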;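 further: 0% = median plate neutral-control signal and 100% = twice that signal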
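Assay system: CHO ldlA[mSR-BI] cells, LDL receptor-null, SR-BI overexpressing; medium: Ham's F12 with 0.5% BSA, HEPES 25 mM, pH 7.4; also added: DiI-HDL 10 µg/mL; timing: 3 h uptake period with compound, 37 °C; signal: DiI fluorescence, bottom read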
NOD2-RIPK2 inh = inhibitors of human NOD2-RIPK2 interaction; CHO BLA complementation NOD2-RIPK2, CCF4 ratio; inhibition, % at 4.98 µM; 360,000 tested, 0.38% active; AID 624267; in the data active means inhibition above about 21%;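 further: 0% = vehicle only and 100% = reference blocker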
TLR9-MyD88 block = blocks human TLR9 binding to MyD88. 340,000 tested, 0.21% active. AID 504734. inhibition, % at 4.98 µM. Q9NR96+Q99836. CHO BLA complementation TLR9-MyD88, CCF4 FRET ratio;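 active means inhibition above the mean over all tested compounds plus 3 SD, cut at about 21% in these data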;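 further: 0% = DMSO only wells and 100% = clavulanate BLA inhibitor control wells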
SR-BI DiI inh = inhibitors of mouse SR-BI mediated HDL lipid uptake; Q61009; ldlA[mSR-BI] CHO cells, DiI-HDL uptake fluorescence, 3 h; inhibition, % at 12.5 µM; 320,000 tested, 0.96% active; AID 488896;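 active means mean replicate inhibition of at least 70% and a set share of replicates each scoring 70 or more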;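 further: 0% = median of neutral control wells and 100% = median of positive control wells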
Target sequence (Q61009 whole entry, looked up): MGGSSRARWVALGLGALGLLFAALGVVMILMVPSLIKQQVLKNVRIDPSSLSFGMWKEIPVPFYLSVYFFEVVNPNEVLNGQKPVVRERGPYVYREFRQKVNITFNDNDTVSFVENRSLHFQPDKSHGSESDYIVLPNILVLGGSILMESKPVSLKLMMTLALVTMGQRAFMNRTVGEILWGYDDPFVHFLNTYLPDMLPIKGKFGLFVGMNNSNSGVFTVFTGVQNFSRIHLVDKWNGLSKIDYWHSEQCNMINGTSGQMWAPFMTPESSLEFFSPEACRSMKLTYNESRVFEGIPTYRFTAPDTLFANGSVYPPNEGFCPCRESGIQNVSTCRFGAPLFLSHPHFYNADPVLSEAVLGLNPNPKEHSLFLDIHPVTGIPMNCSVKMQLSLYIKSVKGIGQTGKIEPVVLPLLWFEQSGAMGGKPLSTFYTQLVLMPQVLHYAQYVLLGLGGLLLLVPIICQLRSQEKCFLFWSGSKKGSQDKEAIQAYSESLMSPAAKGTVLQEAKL
Lipid drop inh = hepatic lipid droplet formation inhibition, confirmed; inhibition, % at 5.2 µM; shares compounds with Hep lipid drop; AML12 mouse hepatocytes, BODIPY lipid droplet imaging; droplets induced with 100 µM oleic acid; 870 tested, 65% active;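 active means inhibition of lipid droplet metric at least 50%, with more than 300 cells in each of four replicates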;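 further: plate controls were DMSO with oleic acid for no effect and 5 µM Triacsin-C for full effect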
AML12 cytotox = counter-screen for cytotoxicity in AML12 mouse hepatocytes; z-score at 5 µM; DAPI nuclear morphology cytotoxicity imaging; active compounds read high; cells fed 100 µM oleate overnight; 870 tested, 3% active; shares compounds with Hep lipid drop; in the data active means z-score above about 6.3;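 further: compound exposure lasted overnight at 37 °C before fixation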
AML12 tox conf = AML12 hepatocyte cytotoxicity, confirmed; AID 463219; 530 tested, under 10 active; shares compounds with Hep lipid drop; AML12 mouse hepatocyte viability, ATP luminescence; cells loaded with 100 µM oleic acid; cytotoxicity, % at 50 µM;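 active means cytotoxicity above 50% in each of four replicates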;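 further: compound exposure lasted overnight at 37 °C before the ATP read; 0% = DMSO-treated cells and 100% = wells with no cells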
Active calls of the source: *.

Results for CCOC(CCNC(=O)c1cn(CCOC)c(=O)c2c1c1ccccc1n2C)OCC ?
Hep lipid drop: -1; SR-BI DiI-HDL act: 8; NOD2-RIPK2 inh: -9; TLR9-MyD88 block: 10; SR-BI DiI inh: -8

What do the screens show for `O=C(CCNC(=O)C1CCN(S(=O)(=O)c2ccccc2)CC1)NCCc1cccc(F)c1`?
Hep lipid drop: 54*; SR-BI DiI-HDL act: -16; NOD2-RIPK2 inh: 5; TLR9-MyD88 block: 3; SR-BI DiI inh: 16; Lipid drop inh: 27; AML12 cytotox: -0.15

Results for Cc1ccccc1N1CCN(C(=S)c2ccc(-c3ccc([N+](=O)[O-])cc3)o2)CC1 ?
Hep lipid drop: 86*; SR-BI DiI-HDL act: -43; NOD2-RIPK2 inh: -4; TLR9-MyD88 block: 0; SR-BI DiI inh: 43; Lipid drop inh: 69*; AML12 cytotox: -0.28

How did Cc1cc(C(=O)NCCc2ccc(Cl)cc2)c2ccccc2n1 do in these assays?
SR-BI DiI-HDL act: 12; NOD2-RIPK2 inh: -12; TLR9-MyD88 block: -2; SR-BI DiI inh: -12

What do the screens show for `COCCC(=O)N1CCC(Oc2ccc(C(=O)N3CCCCC3COC)cc2)CC1` (stereo unspecified)?
Hep lipid drop: -13; SR-BI DiI-HDL act: 36; NOD2-RIPK2 inh: 2; TLR9-MyD88 block: -3; SR-BI DiI inh: -36

What do the screens show for `CCOC(=O)N1CCN(C(=O)CSCC(=O)Nc2nc(-c3cccs3)cs2)CC1`?
TLR4-MyD88 BLA: 12; Hep lipid drop: 79*; SR-BI DiI-HDL act: -11; NOD2-RIPK2 inh: 3; TLR9-MyD88 block: 3; SR-BI DiI inh: 11; Lipid drop inh: 97*; AML12 cytotox: -0.24; AML12 tox conf: 19

What do the screens show for `C=CCO/N=C(/C)c1ccc(Oc2cnccn2)cc1`?
TLR4-MyD88 BLA: -5; Hep lipid drop: 2; SR-BI DiI-HDL act: 5; NOD2-RIPK2 inh: -1; TLR9-MyD88 block: -5; SR-BI DiI inh: -5

Results for CCc1cc(C(=O)O)c(NC(=O)c2cc(OC)c(OC)c(OC)c2)s1 ?
TLR4-MyD88 BLA: 1; Hep lipid drop: 0; SR-BI DiI-HDL act: -8; NOD2-RIPK2 inh: -15; TLR9-MyD88 block: 6; SR-BI DiI inh: 8

Results for CC(=O)Nc1ccc(S(=O)(=O)N2CCC(C(=O)NCc3ccncc3)CC2)cc1 ?
Hep lipid drop: -1; SR-BI DiI-HDL act: 1; NOD2-RIPK2 inh: -9; TLR9-MyD88 block: 2; SR-BI DiI inh: -1

What do the screens show for `O=S(=O)(c1ccc(Oc2ccc(Cl)cc2)c(S(=O)(=O)N2CCCCC2)c1)N1CCCCC1`?
TLR4-MyD88 BLA: 5; SR-BI DiI-HDL act: -19; NOD2-RIPK2 inh: -4; TLR9-MyD88 block: -9; SR-BI DiI inh: 19

Results for O=C(C1CCCN(Cc2ccc(Br)cc2)C1)N1CCCCC1 (stereo unspecified) ?
Hep lipid drop: 0; SR-BI DiI-HDL act: 0; NOD2-RIPK2 inh: -15; TLR9-MyD88 block: -2; SR-BI DiI inh: 0

Results for CCCN1C(=O)/C(=C/c2c(N3CCNC(=O)C3CC(=O)OCC)nc3c(C)cccn3c2=O)SC1=S (stereo unspecified) ?
Hep lipid drop: 74*; SR-BI DiI-HDL act: inconclusive; NOD2-RIPK2 inh: -5; TLR9-MyD88 block: 3; SR-BI DiI inh: -78; Lipid drop inh: 58*; AML12 cytotox: 0.065

Results for CCCn1cnnc1CNC(=O)C1CCC(=O)N(CCCc2ccccc2)C1 (stereo unspecified) ?
Hep lipid drop: -15; SR-BI DiI-HDL act: -2; NOD2-RIPK2 inh: 1; TLR9-MyD88 block: -9; SR-BI DiI inh: 2

What do the screens show for `COc1ccc(NC(=O)Nc2cccc3ccccc23)c(OC)c1`?
Hep lipid drop: 56*; SR-BI DiI-HDL act: -71; NOD2-RIPK2 inh: 3; TLR9-MyD88 block: 8; SR-BI DiI inh: 71*; Lipid drop inh: 83*; AML12 cytotox: -0.24; AML12 tox conf: 9

What do the screens show for `Cc1ccc(Cn2c(SCC(=O)NCC3CCCO3)nc3c2c(=O)n(C)c(=O)n3C)cc1` (stereo unspecified)?
TLR4-MyD88 BLA: -5; Hep lipid drop: -1; SR-BI DiI-HDL act: 5; NOD2-RIPK2 inh: -8; TLR9-MyD88 block: 0; SR-BI DiI inh: -5

How did CSc1ccc(C2c3[nH]c4ccccc4c3CCN2C(=O)c2cc(C)n(C)n2)cc1 (stereo unspecified) do in these assays?
TLR4-MyD88 BLA: -8; Hep lipid drop: 44

Results for CCOC(=O)Nc1ccc2c(c1)C(=NO)c1ccccc1-2 ?
SR-BI DiI-HDL act: -54; NOD2-RIPK2 inh: 0; TLR9-MyD88 block: 1; SR-BI DiI inh: 54

What do the screens show for `NC(=O)N/N=C/c1ccc(-c2ccc([N+](=O)[O-])cc2)o1`?
Hep lipid drop: 55*; SR-BI DiI-HDL act: -29; NOD2-RIPK2 inh: 9; TLR9-MyD88 block: -1; SR-BI DiI inh: 29; Lipid drop inh: -4; AML12 cytotox: 0.24

Results for CCCN(CCC)C(C)C(=O)NCC1(c2ccccc2)CCCC1 (stereo unspecified) ?
TLR4-MyD88 BLA: -16; Hep lipid drop: -48; SR-BI DiI-HDL act: 3; NOD2-RIPK2 inh: 2; TLR9-MyD88 block: 6; SR-BI DiI inh: -3

How did CCOc1ccc(CCNC(=O)CCC(=O)N2CCOc3ccc(C)cc32)cc1OCC do in these assays?
Hep lipid drop: 80*; SR-BI DiI-HDL act: -48; NOD2-RIPK2 inh: 0; TLR9-MyD88 block: -1; SR-BI DiI inh: 48; Lipid drop inh: 112*; AML12 cytotox: -1.1; AML12 tox conf: 16

Results for COC(=O)[C@@H]1C[C@@]2(O)[C@H](O)[C@H](O)[C@H](O)C[C@H]2N1Cc1cc(F)ccc1F ?
Hep lipid drop: 50*; SR-BI DiI-HDL act: -9; NOD2-RIPK2 inh: -7; TLR9-MyD88 block: 8; SR-BI DiI inh: 9; Lipid drop inh: 19; AML12 cytotox: -0.47

What do the screens show for `Cc1c(/C=N\NC(=O)c2cccc(F)c2)cnn1C`?
TLR4-MyD88 BLA: -56; Hep lipid drop: 0; SR-BI DiI-HDL act: 14; NOD2-RIPK2 inh: 4; TLR9-MyD88 block: -3; SR-BI DiI inh: -14

What do the screens show for `COc1ccc(C(=O)N/N=C/c2ccccc2OC(=O)c2ccccc2)cc1`?
Hep lipid drop: -40; SR-BI DiI-HDL act: -27; NOD2-RIPK2 inh: 7; TLR9-MyD88 block: -5; SR-BI DiI inh: 27

What do the screens show for `CCOC(=O)c1c(C)[nH]c(C(=O)COC(=O)C2(C)CC2(Cl)Cl)c1C` (stereo unspecified)?
TLR4-MyD88 BLA: -12; Hep lipid drop: 8; SR-BI DiI-HDL act: -37; NOD2-RIPK2 inh: -3; TLR9-MyD88 block: -6; SR-BI DiI inh: 37

Bioassay records from PubChem.
